Reference: ChEMBL document CHEMBL1129449 (J Med Chem, 1996)
pKi: −log10 of the molar value.

What was measured:
D(1A) dopamine receptor = D(1A) dopamine receptor (Rattus norvegicus, UniProt P18901); test: Binding affinity at Dopamine receptor D1 in rat neostriatum by [3H]-SCH- 23390 displacement.; format: tissue-based, Striatum
Summary of the method: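 Tissue: sections of neostriatum from male Sprague–Dawley rats (250–300 g). Test substances dissolved in distilled water. Values are mean ± SEM of five to seven independent experiments, each run in triplicate.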

D(2) dopamine receptor = D(2) dopamine receptor (Rattus norvegicus, UniProt P61169); test: Binding affinity at Dopamine receptor D2 in rat neostriatum frozen sections by [3H]-spiperone displacement.
Sequence of D(2) dopamine receptor (P61169 whole entry): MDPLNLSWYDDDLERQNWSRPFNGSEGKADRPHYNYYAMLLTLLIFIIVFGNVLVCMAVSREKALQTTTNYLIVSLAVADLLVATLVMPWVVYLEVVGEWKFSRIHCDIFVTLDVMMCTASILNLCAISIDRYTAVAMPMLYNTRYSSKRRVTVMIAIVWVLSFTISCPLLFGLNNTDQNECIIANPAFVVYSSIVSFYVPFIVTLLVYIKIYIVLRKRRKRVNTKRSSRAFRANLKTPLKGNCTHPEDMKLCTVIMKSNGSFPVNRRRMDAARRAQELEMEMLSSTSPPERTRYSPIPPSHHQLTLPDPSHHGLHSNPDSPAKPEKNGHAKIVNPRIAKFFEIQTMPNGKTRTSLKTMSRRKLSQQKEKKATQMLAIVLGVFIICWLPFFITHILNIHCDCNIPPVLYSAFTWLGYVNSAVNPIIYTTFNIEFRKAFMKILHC

Sequence of D(1A) dopamine receptor (P18901 whole entry): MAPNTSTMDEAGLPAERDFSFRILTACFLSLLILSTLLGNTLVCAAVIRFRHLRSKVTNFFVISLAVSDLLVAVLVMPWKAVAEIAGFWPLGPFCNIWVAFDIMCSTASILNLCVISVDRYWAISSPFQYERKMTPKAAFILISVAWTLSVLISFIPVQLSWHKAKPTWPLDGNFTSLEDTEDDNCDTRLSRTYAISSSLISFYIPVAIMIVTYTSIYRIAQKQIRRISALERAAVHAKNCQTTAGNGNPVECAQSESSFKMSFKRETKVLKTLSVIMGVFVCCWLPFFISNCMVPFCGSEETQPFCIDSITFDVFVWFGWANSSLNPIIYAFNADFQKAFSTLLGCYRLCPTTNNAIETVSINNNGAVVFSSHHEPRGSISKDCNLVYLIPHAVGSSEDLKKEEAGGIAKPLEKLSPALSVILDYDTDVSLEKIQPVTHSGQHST

Row | SMILES | pKi (D(1A) dopamine receptor) | pKi (D(2) dopamine receptor)
1 | C[C@@]1(c2ccccc2)c2cc(O)c(O)cc2C[C@@]1(C)N | 8.26 | < 6.00
2 | N[C@@H]1Cc2ccc(O)cc2[C@H]1c1ccccc1 (stereo in doubt; (+)-14a) | 8.60 | 9.23
3 | N[C@@H]1Cc2cc(O)ccc2[C@H]1c1ccccc1 (stereo in doubt; (+)-14b) | 8.73 | < 6.00
4 | CCCN(CCC)[C@@H]1Cc2ccc(O)cc2[C@H]1c1ccccc1 (stereo in doubt; (+)-15a) | 7.55 | 7.29
5 | CCCN(CCC)[C@@H]1Cc2cc(O)ccc2[C@H]1c1ccccc1 (stereo in doubt; (+)-15b) | 8.85 | < 6.00
6 | C=CCN(C)[C@@H]1Cc2ccc(O)cc2[C@H]1c1ccccc1 (stereo in doubt; (+)-16a) | 8.52 | 7.43
7 | C=CCN(C)[C@@H]1Cc2cc(O)ccc2[C@H]1c1ccccc1 (stereo in doubt; (+)-16b) | < 6.00 | < 6.00
8 | CCCN(C)[C@@H]1Cc2ccc(O)cc2[C@H]1c1ccccc1 (stereo in doubt; (+)-17a) | 9.05 | 9.52
9 | CCCN(C)[C@@H]1Cc2cc(O)ccc2[C@H]1c1ccccc1 (stereo in doubt; (+)-17b) | < 6.00 | < 6.00
10 | N[C@@H]1Cc2ccc(O)cc2[C@H]1c1ccccc1 (stereo in doubt; (-)-14a) | 7.46 | 9.05
11 | N[C@@H]1Cc2cc(O)ccc2[C@H]1c1ccccc1 (stereo in doubt; (-)-14b) | 7.73 | < 6.00
12 | CCCN(CCC)[C@@H]1Cc2ccc(O)cc2[C@H]1c1ccccc1 (stereo in doubt; (-)-15a) | 7.58 | 9.08
13 | CCCN(CCC)[C@@H]1Cc2cc(O)ccc2[C@H]1c1ccccc1 (stereo in doubt; (-)-15b) | 8.75 | < 6.00
14 | C=CCN(C)[C@@H]1Cc2ccc(O)cc2[C@H]1c1ccccc1 (stereo in doubt; (-)-16a) | 9.10 | 9.37
15 | C=CCN(C)[C@@H]1Cc2cc(O)ccc2[C@H]1c1ccccc1 (stereo in doubt; (-)-16b) | < 6.00 | < 6.00
16 | CCCN(C)[C@@H]1Cc2ccc(O)cc2[C@H]1c1ccccc1 (stereo in doubt; (-)-17a) | 9.06 | 9.47
17 | CCCN(C)[C@@H]1Cc2cc(O)ccc2[C@H]1c1ccccc1 (stereo in doubt; (-)-17b) | < 6.00 | < 6.00
